Measured values from PMC3068229 (Biochemistry, 2011).

Tests used:
annexin A1 [1] = biological target: T1, annexin A1 (Mus musculus, UniProt P10107); assay: SPR, carbohydrates flowed over annexin A1 immobilized on NTA chips; assay type: binding; conditions: annexin A1 1 µM immobilized
T1 sequence (P10107 1-346): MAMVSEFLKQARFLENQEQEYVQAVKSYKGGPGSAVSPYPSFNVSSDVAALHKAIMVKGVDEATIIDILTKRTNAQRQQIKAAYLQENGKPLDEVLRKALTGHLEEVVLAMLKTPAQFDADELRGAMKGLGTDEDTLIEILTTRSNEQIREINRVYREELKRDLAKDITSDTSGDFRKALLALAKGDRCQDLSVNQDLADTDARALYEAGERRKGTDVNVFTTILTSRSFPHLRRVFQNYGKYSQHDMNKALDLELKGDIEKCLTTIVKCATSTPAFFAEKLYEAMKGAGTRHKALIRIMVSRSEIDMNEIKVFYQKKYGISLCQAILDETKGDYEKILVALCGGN
Procedure, shortened: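 The NTA chip was primed with 500 μM NiCl2 in HBS-EP running buffer (10 mM HEPES pH 7.4, 150 mM NaCl, 50 μM EDTA, 0.05% Tween-20), then His-tagged mouse annexin A1 (1 μM) was captured. Test glycans, either free glycosaminoglycans or polyacrylamide-coupled glycans at 5 or 50 μg/mL, or buffer alone, were injected for 3 min in HBS-N with 1 mM CaCl2 and 1 mM MgCl2. After dissociation, the chip was regenerated with 35 mM EDTA.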

annexin A1 [2] = biological target: T1, annexin A1; assay: Glycan array; assay type: binding; conditions: annexin A1-His 0.2 mg/ml, 2 mM CaCl2, 2 mM MgCl2, fluorescence (RFU)
Procedure, shortened: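 Recombinant full-length mouse annexin A1 with a C-terminal His6 tag was expressed in E. coli BL21(DE3) with 1 mM IPTG induction, purified on Ni-NTA and dialysed into 20 mM Tris pH 7.9 with 250 mM NaCl. The array was probed with 0.2 mg/mL protein in TBS-CM (pH 7.4) containing 1% BSA and 0.05% Tween-20, for 60 min at room temperature in a humid chamber. Read-out was mean RFU of 6 replicates after dropping the highest and lowest values.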

CO[C@H]1O[C@H](COS(=O)(=O)O)[C@@H](O[C@@H]2O[C@@H](C(=O)O)[C@@H](O[C@H]3O[C@H](COS(=O)(=O)O)[C@@H](O[C@@H]4O[C@H](C(=O)O)[C@@H](O[C@H]5O[C@H](COS(=O)(=O)O)[C@@H](O)[C@H](O)[C@H]5NS(=O)(=O)O)[C@H](O)[C@H]4O)[C@H](OS(=O)(=O)O)[C@H]3NS(=O)(=O)O)[C@H](O)[C@H]2OS(=O)(=O)O)[C@H](O)[C@H]1NS(=O)(=O)O [arixtra, fondaparinux sodium]
Glycosaminoglycan binding to annexin A1 immobilized on NTA SPR chip (annexin A1 [1]; glycosaminoglycans 5 or 50 µg/mL): bound less well

O=C[C@H](O)[C@@H](O)[C@H](O)[C@H](O)C(=O)O [glucuronic acid]
Annexin A1 binding on glycan array (annexin A1 [2]): among the best recognized glycans

LacNAc
Binding to annexin A1 immobilized on NTA SPR chip (annexin A1 [1]; carbohydrate flowed over): did not interact

[3OSO3^−][6OSO3^−]Galβ1-4[6OSO3^−]GlcNAcβ-Sp0 [compound 26]
Annexin A1 binding on glycan array (annexin A1 [2]): strongest binder | Annexin A1 binding on glycan array (annexin A1 [2]; listed as [3OSO3^− ][6OSO3^−]Galβ1-4[6OSO3^−]GlcNAcβ): best binder
